Here are results for 25 molecules from ChEMBL document CHEMBL1150350, “Evaluation of the amino acid binding site of Mycobacterium tuberculosis glutamine synthetase for drug discovery” (Bioorg Med Chem, 2008).

As usually defined, the inhibition is the relative decrease from the control value, in per cent. A high value points to a response far below the control. The term Ki denotes the equilibrium dissociation constant of an inhibitor or competing ligand from its target. Read a high Ki as a looser hold on the target. The IC50 is the concentration at which inhibition is half-maximal. Low readings indicate higher potency, high ones lower potency.

The test system of experiment [1] is Mycobacterium tuberculosis. The conditions noted are these: at 1 mM.
Experiment [2] is described as follows: Inhibition of sheep brain glutamine synthetase by transferase assay. Set-up: species or system Ovis aries.
Experiment [3] has as its target T1, Glutamine synthetase (Glycine max, UniProt Q43760).
T1 sequence (Q43760 whole entry): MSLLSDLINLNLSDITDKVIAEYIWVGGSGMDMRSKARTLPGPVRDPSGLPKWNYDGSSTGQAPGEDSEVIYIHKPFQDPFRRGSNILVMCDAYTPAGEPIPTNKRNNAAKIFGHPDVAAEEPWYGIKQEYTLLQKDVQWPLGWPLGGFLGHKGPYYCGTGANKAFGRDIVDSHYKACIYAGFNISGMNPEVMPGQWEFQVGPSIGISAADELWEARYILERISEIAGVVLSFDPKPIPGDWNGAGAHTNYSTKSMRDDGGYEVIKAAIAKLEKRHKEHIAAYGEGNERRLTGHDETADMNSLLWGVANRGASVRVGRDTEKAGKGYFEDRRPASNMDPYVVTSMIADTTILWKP
Nature of the experiment: Inhibition of soybean glutamine synthetase by transferase assay.

The test system of experiment [4] is Mycobacterium tuberculosis. Nature of the experiment: Inhibition of Mycobacterium tuberculosis glutamine synthetase at 0.75 mM in DMSO. The gist of the method: (§1)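 Compound from a DMSO stock (2% v/v DMSO final) was preincubated 20 min at RT with unadenylylated MtGS (7 nM subunit) in 50 mM HEPES-HCl pH 7.5, 25 mM MgCl2, 1 mM ATP and 30 mM NH4Cl. Started with 10 mM L-glutamate, 60 min at RT. Phosphate read at 635 nm, corrected by a compound-background plate lacking GS and ATP. Triplicate, % vs uninhibited enzyme.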

For experiment [5], the system named is Mycobacterium tuberculosis. Nature of the experiment: Inhibition of Mycobacterium tuberculosis glutamine synthetase at 0.93 mM in water. The gist of the method:
(§2)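 Unadenylylated MtGS from an E. coli expression strain, 7 nM subunit, in 50 mM HEPES-HCl pH 7.5 with 25 mM MgCl2, 1 mM ATP and 30 mM NH4Cl. Compound (water stock) was preincubated 20 min at RT, then 10 mM L-glutamate was added and the reaction run 60 min at RT. Released Pi was read at A635 minus a no-GS/no-ATP background. Triplicate; % of uninhibited; t-test, p<0.1.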

Experiment [6] deals with Mycobacterium tuberculosis. Nature of the experiment: Inhibition of Mycobacterium tuberculosis glutamine synthetase at 1 mM in DMSO. In outline:
as §1

The species entered for experiment [7] is Ovis aries. In words: Inhibition of sheep brain glutamine synthetase at 25 mM.
The subject of experiment [8] is Mycobacterium tuberculosis. In words: Activation of Mycobacterium tuberculosis glutamine synthetase at 1 mM in water. The gist of the method:
as §2

A short description of experiment [9]: Inhibition of Escherichia coli glutamine synthetase by transferase assay.
A further experiment has as its system Escherichia coli. Nature of the experiment: Inhibition of Escherichia coli glutamine synthetase at 1.1 mM.
Experiment [10] concerns Mycobacterium tuberculosis. In words: Inhibition of Mycobacterium tuberculosis glutamine synthetase at 0.50 mM in water. The gist of the method: as §2
The nature of experiment [11]: Inhibition of Mycobacterium tuberculosis glutamine synthetase by transferase assay.
Experiment [12] has as its system Mycobacterium tuberculosis. Nature of the experiment: Activation of Mycobacterium tuberculosis glutamine synthetase at 0.50 mM in water. In outline: as §2
Experiment [13] deals with Mycobacterium tuberculosis. Nature of the experiment: Inhibition of Mycobacterium tuberculosis glutamine synthetase at 0.20 mM in water. In outline: as §2
The species named for experiment [14] is Ovis aries. In words: Inhibition of sheep brain glutamine synthetase at 0.5 mM by transferase assay.
Experiment [15] concerns the target T2, Glutamine synthetase (Salmonella typhimurium (strain LT2 / SGSC1412 / ATCC 700720), UniProt P0A1P6).
T2 sequence (P0A1P6 whole entry): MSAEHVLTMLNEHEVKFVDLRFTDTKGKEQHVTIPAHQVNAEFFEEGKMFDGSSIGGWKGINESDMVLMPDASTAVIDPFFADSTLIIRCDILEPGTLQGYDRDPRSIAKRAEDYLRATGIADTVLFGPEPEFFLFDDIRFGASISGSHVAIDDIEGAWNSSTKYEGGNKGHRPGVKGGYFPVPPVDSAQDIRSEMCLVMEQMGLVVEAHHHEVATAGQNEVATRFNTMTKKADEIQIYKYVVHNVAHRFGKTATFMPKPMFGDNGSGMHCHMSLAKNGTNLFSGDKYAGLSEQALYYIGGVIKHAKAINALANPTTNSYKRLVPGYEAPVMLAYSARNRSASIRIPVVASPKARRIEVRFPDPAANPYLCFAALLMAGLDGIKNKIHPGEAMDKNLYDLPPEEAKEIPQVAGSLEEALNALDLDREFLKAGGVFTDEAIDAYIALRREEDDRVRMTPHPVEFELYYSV
Nature of the experiment: Inhibition of Salmonella Typhimurium glutamine synthetase by transferase assay. Set-up: species or system Salmonella enterica subsp. enterica serovar Typhimurium.

The target of experiment [16] is T3, Glutamine synthetase (Glycine max) (UniProt Q43760).
T3 sequence (whole entry): T1 sequence (Q43760 whole entry)
Nature of the experiment: Inhibition of soybean glutamine synthetase at 0.5 mM by transferase assay.

Experiment [17] deals with Mycobacterium tuberculosis. Nature of the experiment: Inhibition of Mycobacterium tuberculosis glutamine synthetase at 0.90 mM in water. In outline:
as §2

Activity calls are given as the source filed them. The calls are words filed in the database; no cut-off is given here.

As for `N[C@@H](CCNO)C(=O)O`, the inhibition in experiment [1] is 26%. Also, the Ki amounted to 7 µM in [2] and 21 µM on Glutamine synthetase [3].

Regarding `N[C@@H](CCCP(=O)(O)O)C(=O)O`, the result in experiment [4] was inactive.

In the case of `NC(Cc1ccc(CP(=O)(O)O)cc1)C(=O)O` (centres undefined), in [5], the result was inactive.

In turn, `NS(=O)(=O)c1cccc(N[C@H](CO)C(=O)O)c1` showed an inhibition in experiment [1] of 33%.

In the case of `O=C(O)c1cccc(NC(=O)c2nc[nH]n2)c1`, the inhibition in [6] was determined as 26%.

In experiment [1], `O=C(O)CNc1ccc(O)c(S(=O)(=O)O)c1` gave an inhibition of 48%.

As to `CS(=O)(=O)CC[C@H](N)C(=O)O`, the inhibition was 33% in [1] and 67% in the experiment filed under Ovis aries [7].

Turning to `O=C(O)c1cccc(N[C@H](CO)C(=O)O)c1`, the result in [8] was Active.

The molecule `N[C@@H](CCP(=O)(O)O)C(=O)O` came in with a Ki in [9] of 54 µM. For the same molecule, in the experiment with Escherichia coli, the inhibition stood at 61%.

In the case of `CSc1cccc(N[C@H](CO)C(=O)O)c1`, the outcome in [10] was inactive.

Consider `NS(=O)(=O)c1cccc(N[C@@H](CO)C(=O)O)c1`, for which, in [8], the outcome was Active.

Consider `CP(=O)(O)CCC(N)C(=O)O` (racemic) [GLUFOSINATE], for which, in experiment [11], the IC50 was 1.9 µM.

Take `O=C(O)CNc1cccc(C(=O)O)c1`: in experiment [8], the result was Active.

As to `CSc1cccc(N[C@@H](CO)C(=O)O)c1`, the outcome in experiment [12] was Active.

Turning to `C[S+]([O-])c1cccc(NCC(=O)O)c1` (centres undefined), the inhibition in experiment [1] is 30%.

In the case of `O=C(O)c1cccc(N[C@@H](CO)C(=O)O)c1`, the outcome in experiment [8] was Active.

As for `CCOP(=O)(OCC)c1cccc(N[C@@H](CO)C(=O)O)c1`, in experiment [8], the outcome was Active.

In experiment [6], `NS(=O)(=O)c1ccc2[nH]c(=O)[nH]c2c1` gave an inhibition of 24%.

With `NC(Cc1ccccc1CP(=O)(O)O)C(=O)O` (centres undefined), the outcome in experiment [13] was inactive.

On to `NC[C@H](O)CC[C@H](N)C(=O)O`, for which the inhibition in the experiment listed under Ovis aries [14] came to 22%; in experiment [1] it was 58%; in [6] it was 56%; in experiment [16], 21%. In addition, the Ki on Glutamine synthetase [15] turned out to be 40 µM. This molecule also registered a half-maximal inhibitory concentration (IC50) in experiment [11] of 610 µM.

As for `CCOP(=O)(OCC)c1cccc(N[C@H](CO)C(=O)O)c1`, the outcome in [8] was Active.

The molecule `C[S+]([O-])c1cccc(N[C@@H](CO)C(=O)O)c1` (some centres undefined) came in with an inhibition in experiment [1] of 13%.

`CCOP(=O)(OCC)c1cccc(NCC(=O)O)c1`: the inhibition in experiment [6] came out at 42%.

Molecule `C[S+]([O-])CC[C@H](N)C(=O)O` (some centres undefined) showed an inhibition in the experiment filed under Ovis aries [7] of 11%.

For `CSc1cccc(NCC(=O)O)c1`, the result in experiment [17] was inactive.
